Assay results taken from ChEMBL document CHEMBL1124632 (J Med Chem, 1989).

Key:
[1] = molecular target: T1, 5-hydroxytryptamine receptor 1B (Rattus norvegicus, UniProt P28564); test: (§1) Inhibitory activity against 5-hydroxytryptamine 1B receptor of rat striatal membrane homogenate using [3H]5-HT as the radioligand.
[2] = molecular target: T2, 5-hydroxytryptamine receptor 1A (Rattus norvegicus, UniProt P19327); test: (§2) Inhibitory activity against 5-hydroxytryptamine 1A receptor of rat hippocampal tissue using [3H]OH-DPAT as radioligand.
T2 sequence (P19327 whole entry): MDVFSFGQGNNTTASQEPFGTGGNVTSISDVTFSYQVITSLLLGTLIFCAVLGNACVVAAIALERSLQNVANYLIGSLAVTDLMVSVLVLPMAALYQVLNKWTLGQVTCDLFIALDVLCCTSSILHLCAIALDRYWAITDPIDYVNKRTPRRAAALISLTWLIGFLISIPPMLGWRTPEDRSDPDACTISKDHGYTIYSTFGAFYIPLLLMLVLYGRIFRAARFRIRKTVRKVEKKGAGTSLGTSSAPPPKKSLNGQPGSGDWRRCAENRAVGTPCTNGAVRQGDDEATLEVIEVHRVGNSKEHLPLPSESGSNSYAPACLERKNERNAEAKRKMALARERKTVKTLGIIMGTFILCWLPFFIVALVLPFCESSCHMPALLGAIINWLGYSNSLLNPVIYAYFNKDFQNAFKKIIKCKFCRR

[3] = molecular target: Adrenergic receptor beta (Rattus norvegicus, UniProt P18090+P10608+P26255); test: Inhibitory activity against beta adrenergic receptor of rat frontal cortex homogenate using (1.0 nM) [3H]- dihydroalprenolol; format: tissue-based
[4] = molecular target: T2, 5-hydroxytryptamine receptor 1A; test: as §2; format: tissue-based, Hippocampus
How it was run: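 Rat hippocampal membranes (4 mg wet weight), washed and preincubated 15 min at 37 °C, in 50 mM Tris HCl with 0.5 mM Na₂EDTA, 10 mM MgSO₄, 10 μM pargyline and 0.1% ascorbate. 0.1 nM [³H]8-OH-DPAT, 1 μM 8-OH-DPAT for nonspecific binding. Eleven competitor concentrations, at least triplicate. Incubated 30 min at 37 °C, then filtered over glass fiber. Ki reported.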

[5] = molecular target: T1, 5-hydroxytryptamine receptor 1B; test: as §1; remark: listed apart in the source
How it was run: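 Competition binding on washed rat striatal membrane homogenate (8 mg) with 2.0 nM [³H]5-HT. 10⁻⁷ M 8-OH-DPAT and mesulergine block 5-HT1A and 5-HT1C sites; 10⁻⁶ M 5-HT defines nonspecific binding. Buffer: 50 mM Tris HCl, EDTA, MgSO₄, 10 μM pargyline, 0.1% ascorbate. Eleven concentrations, at least triplicate. 37 °C for 30 min, then glass-fiber filtration. Ki given.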

T1 sequence (P28564 whole entry): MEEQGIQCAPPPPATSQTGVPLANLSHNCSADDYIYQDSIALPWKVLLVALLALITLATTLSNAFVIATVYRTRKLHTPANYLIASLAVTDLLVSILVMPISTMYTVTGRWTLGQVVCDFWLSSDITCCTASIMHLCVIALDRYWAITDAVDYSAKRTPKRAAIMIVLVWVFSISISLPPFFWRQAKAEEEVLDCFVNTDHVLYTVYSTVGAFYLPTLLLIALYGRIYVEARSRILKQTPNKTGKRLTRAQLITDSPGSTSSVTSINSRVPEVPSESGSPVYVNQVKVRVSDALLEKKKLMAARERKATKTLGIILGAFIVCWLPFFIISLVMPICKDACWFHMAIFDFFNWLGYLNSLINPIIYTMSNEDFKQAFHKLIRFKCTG

Row | Structure (SMILES) | Ki [1] | Ki [2] | Ki [3] | Ki [4] | Ki [5]
1 | CCCN(C)CCOc1cccc2ccccc12 | 1800 nM | 45 nM | 5300 nM |  | 
2 | CCCCN(CC)CCC(=O)c1cccc2ccccc12 |  |  |  | 3530 nM | 
3 | CCCN(CCC)CCCOc1ccccc1 | > 10000 nM | 2750 nM |  |  | 
4 | CN(C)CCCOc1ccccc1 | > 10000 nM | 4850 nM |  |  | 
5 | CCCN(CCC)CCCOc1cccc2ccccc12 | 6100 nM | 450 nM |  |  | 
6 | CN(C)CCCNc1ccccc1 | > 10000 nM | > 25000 nM |  |  | 
7 | CN(C)CCCOc1cccc2ccccc12 | 1000 nM | 345 nM | 2400 nM |  | 
8 | CCCCN(CC)CCOc1cccc2ccccc12 | 1100 nM | 39 nM | 5000 nM |  | 
9 | COc1ccccc1OCCCN(C)C | > 10000 nM | 3000 nM |  |  | 
10 | CCCCN(CCCC)CCOc1cccc2ccccc12 | 9000 nM | 150 nM | > 10000 nM |  | 
11 | CCCCN(CCCC)CCCOc1cccc2ccccc12 | 5650 nM | 225 nM | 8300 nM |  | 
12 | CN(C)CCCCc1ccccc1 |  |  |  | 5000 nM | > 10000 nM
13 | CNCCCOc1ccccc1 | 3100 nM | 3300 nM |  |  | 
14 | CCCCN(CC)CCCc1cccc2ccccc12 |  |  |  | 300 nM | 
15 | CN(C)CCCCOc1cccc2ccccc12 | 1000 nM | 400 nM |  |  | 
16 | CCCN(CCC)CC(O)COc1cccc2ccccc12 (centres undefined) |  |  |  | 1320 nM | 8000 nM
17 | CN(CCOc1cccc2ccccc12)Cc1ccccc1 |  | 95 nM |  |  | 
18 | NCCOc1cccc2ccccc12 |  | 60 nM |  |  | 
19 | CN(C)CCCOc1ccccc1O | > 10000 nM | 4900 nM |  |  | 
20 | CCCCN(CC)CCCC1CCCc2ccccc21 (centres undefined) |  |  |  | 540 nM | 
21 | CN(C)CCOc1cccc2ccccc12 | 1500 nM | 80 nM | 4500 nM |  | 
22 | CN(C)Cc1cccc2ccccc12 |  |  |  | 3420 nM | 
